This is a sample that favours compounds with a hit; in the whole collection about 5.2% have one here.
M18AAP inhibitor: PfM18AAP enzyme inhibition. recombinant PfM18AAP, H-Glu-NHMec fluorogenic cleavage. inhibition, % at 7.35 µM. 290,000 compounds, 1.2% hits. AID 1822;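 active = inhibition above the campaign mean inhibition over all tested compounds plus 3 SD, cut at about 28% in these data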;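 also: 0% = plate median of test compound wells and 100% = 2 mM ZnCl2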
HCV NS3 hel inh: inhibitors of Hepatitis C virus NS3 helicase. NS3 helicase DNA unwinding, Cy5 molecular beacon fluorescence. inhibition, % at 10.9 µM. 290,000 compounds, 0.56% hits. AID 1800;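 active = inhibition above the mean of all tested compounds plus 3 SD, set per campaign, cut at about 35% in these data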;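 also: 0% = DMSO wells and 100% = thioflavine S control wells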
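Material: hepatitis C virus NS3 helicase domain fragment enzyme; measured by: Cy5 fluorescence, 0 and 60 min reads; control set: DMSO and thioflavine S; incubation: 60 min unwinding reaction at 25 °C after ATP addition; read-out basis: % inhibition from 60/0 min fluorescence ratio, DMSO 0%, thioflavine S 100%; repeats: singlicate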
ALR inh: inhibitors of human sulfhydryl oxidase ALR | 290,000 compounds, 3.8% hits | purified ALR, DTT oxidation, H2O2 HRP-luminol luminescence | P55789 | inhibition, % (no concentration beside the values);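 active = mean replicate inhibition above about 79%, with every replicate also reaching it, limit read from the data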
Target sequence (P55789 whole entry, looked up): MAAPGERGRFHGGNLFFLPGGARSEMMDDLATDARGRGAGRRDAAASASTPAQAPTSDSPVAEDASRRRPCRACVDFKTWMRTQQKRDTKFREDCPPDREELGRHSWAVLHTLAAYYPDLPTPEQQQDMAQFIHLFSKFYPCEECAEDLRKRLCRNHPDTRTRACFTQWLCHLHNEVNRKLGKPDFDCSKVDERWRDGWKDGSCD
ZTA DNA inh: ZTA (EBV) inhibition in EBNA-1 counter-screen; P03206; ZTA-DNA binding, fluorescence polarization; inhibition, % at 11 µM; 320,000 compounds, 0.15% hits; AID 2234; in the data active = inhibition above about 33%
Target sequence (P03206 whole entry, looked up): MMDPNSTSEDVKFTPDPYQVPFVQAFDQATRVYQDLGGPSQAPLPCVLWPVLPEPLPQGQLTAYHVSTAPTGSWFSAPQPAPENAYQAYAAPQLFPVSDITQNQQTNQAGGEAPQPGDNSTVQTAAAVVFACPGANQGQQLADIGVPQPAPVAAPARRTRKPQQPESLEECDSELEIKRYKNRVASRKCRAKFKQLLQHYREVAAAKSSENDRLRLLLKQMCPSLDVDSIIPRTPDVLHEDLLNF
core dimer inh: HCV core protein dimerization inhibition | TR-FRET GST/Flag-core106 dimerization, 1536-well | inhibition, % at 5 µM | 300,000 compounds, 0.33% hits;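 active = inhibition above the mean of all tested compounds plus 3 SD, set per screening campaign, cut at about 45% in these data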
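Assay system – GST-tagged and Flag-tagged HCV core protein residues 1-106 · Quantity – core106 proteins, GST 13.5 nM and Flag 17 nM · Benchmarks – unlabelled core106 and no-GST-core106 wells · Read-out basis – percent inhibition of core106 dimerization signal · Detection – time-resolved FRET, ex 340 nm, em 617 and 671 nm · Schedule – 4 h at 22.5 °C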
EBNA-1 inhibitor: blocks EBNA-1 binding to DNA. inhibition, % at 14.8 µM. 300,000 compounds, 0.34% hits. EBNA-1 DNA binding, fluorescence polarization; in the data active = inhibition above about 28%
* hit, by the source's call.

For CC(N=Cc1cccc(O)c1O)c1ccccc1 (stereo not given) the results were M18AAP inhibitor 31*, HCV NS3 hel inh 36, ALR inh -19, ZTA DNA inh -11, core dimer inh 2 and EBNA-1 inhibitor 2.
`Cc1nc(C(F)(F)F)c(C(=O)O)cc1-c1nc(-c2ccccc2)cs1` gave M18AAP inhibitor -6, HCV NS3 hel inh 5, ALR inh 95*, ZTA DNA inh 6, core dimer inh 0 and EBNA-1 inhibitor -16.
Cc1nnc(SCC(=O)Nc2ccc(OC(F)F)c(Cl)c2)n(N)c1=O was read as ALR inh 99*.
For COc1ccc2c(/C=N/Nc3ccc(C(=O)O)cc3)c[nH]c2c1 the results were M18AAP inhibitor -1, HCV NS3 hel inh 31, ALR inh 88*, ZTA DNA inh -10, core dimer inh -48 and EBNA-1 inhibitor -4.
For Cn1c(SCC(=O)Nc2ccc(Br)cc2)nc(O)cc1=O the results were M18AAP inhibitor -1, HCV NS3 hel inh 22, ALR inh 99*, ZTA DNA inh 3, core dimer inh 1 and EBNA-1 inhibitor 8.
`CC(=O)OCC1OC(Nc2cccc(C)c2)C(OC(C)=O)C(OC(C)=O)C1OC(C)=O` (stereo not given) gave M18AAP inhibitor -8, HCV NS3 hel inh 4, ALR inh -5, ZTA DNA inh -3, core dimer inh 0 and EBNA-1 inhibitor 5.
COCCn1c(=NC(=O)C2COc3ccccc3O2)sc2cc(S(N)(=O)=O)ccc21 (stereo not given) was read as M18AAP inhibitor 2, HCV NS3 hel inh -1, ALR inh -3, ZTA DNA inh 1, core dimer inh -1 and EBNA-1 inhibitor -10.
`CCOC(=O)N1CCN(C(=O)CS(=O)Cc2nc(-c3ccc(OC)c(OC)c3)oc2C)CC1` (stereo not given) gave M18AAP inhibitor -9, HCV NS3 hel inh 18, ALR inh 99*, ZTA DNA inh -2, core dimer inh -7 and EBNA-1 inhibitor 3.
For CCOc1cc(/C=N/NC(=O)c2ccc(=O)n(C)c2)ccc1O the results were M18AAP inhibitor 2, HCV NS3 hel inh -9, ALR inh 99*, ZTA DNA inh 12, core dimer inh 0 and EBNA-1 inhibitor -1.
`CCCCNC(=O)CSc1nc(O)c(Cc2ccc(OC)cc2)c(=O)[nH]1` gave M18AAP inhibitor -5, HCV NS3 hel inh 4, ZTA DNA inh 3, core dimer inh 2 and EBNA-1 inhibitor 8.
For c1cc2c(c(NCc3ccncc3)c1)CCCC2 the results were M18AAP inhibitor 1, HCV NS3 hel inh -13, ALR inh 99*, ZTA DNA inh 0, core dimer inh -10 and EBNA-1 inhibitor 6.
N#Cc1c(-c2ccccc2)nc(SCC(=O)Nc2ccccc2)[nH]c1=O was read as M18AAP inhibitor -3, HCV NS3 hel inh 22, ALR inh 98*, ZTA DNA inh -4, core dimer inh 4 and EBNA-1 inhibitor 7.
Screening Cn1c(=O)c2[nH]c(-c3ccccc3)c(O)c2n(C)c1=O returned M18AAP inhibitor 58*, HCV NS3 hel inh 2, ZTA DNA inh 10, core dimer inh -32 and EBNA-1 inhibitor 9.
`O=C(O)CSc1nc(-c2ccccc2)c(-c2ccccc2)[nH]1` gave M18AAP inhibitor -7, HCV NS3 hel inh 9, ZTA DNA inh -11, core dimer inh 1 and EBNA-1 inhibitor -8.
O=C(CSc1nc(O)c(Cc2ccccc2)c(=O)[nH]1)Nc1nnc(SCc2ccccc2)s1 was read as M18AAP inhibitor 0, HCV NS3 hel inh 8, ALR inh 30, ZTA DNA inh -4, core dimer inh 3 and EBNA-1 inhibitor -7.
Screening CCOc1ccc(S(=O)(=O)N2CCN(C(=O)c3ccncc3)CC2)cc1 returned M18AAP inhibitor -5, HCV NS3 hel inh 8, ALR inh -3, ZTA DNA inh 6, core dimer inh 2 and EBNA-1 inhibitor 8.
COc1cc(/C=C/C(=O)Nc2ccncc2)cc(OC)c1OC was read as M18AAP inhibitor -11, HCV NS3 hel inh 3, ALR inh 85*, ZTA DNA inh 10, core dimer inh -7 and EBNA-1 inhibitor 11.
For COc1ccccc1N1C(=O)CC(Sc2ccccc2N)C1=O (stereo not given) the results were M18AAP inhibitor -7, HCV NS3 hel inh -1, ALR inh -6, ZTA DNA inh -12, core dimer inh 7 and EBNA-1 inhibitor -5.
Screening Nc1ccc(-c2nc3c(Cl)c(N)ccc3[nH]2)cc1 returned M18AAP inhibitor 6, HCV NS3 hel inh -11, ALR inh 98*, ZTA DNA inh 26, core dimer inh -26 and EBNA-1 inhibitor 7.
For CCOc1ccc(C2C(C#N)=C(N)SC(N)=C2C#N)cc1OCC the results were ALR inh 13, ZTA DNA inh 18, core dimer inh 58* and EBNA-1 inhibitor 15.
`O=C(NCCc1ccccc1)c1cccc(N2CCCC2=O)c1` gave M18AAP inhibitor -4, HCV NS3 hel inh 1, ALR inh -1, ZTA DNA inh 0, core dimer inh 1 and EBNA-1 inhibitor 14.
Screening O=C(c1ccc(CS(=O)Cc2ccccc2Cl)o1)N1CCN(c2cccc(Cl)c2)CC1 (stereo not given) returned M18AAP inhibitor 2, HCV NS3 hel inh -6, ALR inh 99*, ZTA DNA inh -12, core dimer inh -10 and EBNA-1 inhibitor -2.
COc1ccc(N(C)S(=O)(=O)c2cccc(C(=O)Nc3cccc(C(=O)NC4CC4)c3)c2)cc1 was read as ALR inh 94* and ZTA DNA inh -2.
`CC(=O)Nc1ccc(S(=O)(=O)NCCC(=O)OCc2ccc([N+](=O)[O-])cc2)cc1` gave M18AAP inhibitor 7, HCV NS3 hel inh 5, ALR inh 2, ZTA DNA inh 2, core dimer inh 1 and EBNA-1 inhibitor -8.
Screening COc1ccccc1Nc1ccc(C(=O)NCc2cccs2)cn1 returned M18AAP inhibitor 0, HCV NS3 hel inh 0, ALR inh -31, ZTA DNA inh -1, core dimer inh 5 and EBNA-1 inhibitor -5.
`COC(=O)CCN(C)CCC(=O)OC` gave M18AAP inhibitor 1, HCV NS3 hel inh -7, ALR inh 96*, ZTA DNA inh 1, core dimer inh -2 and EBNA-1 inhibitor 9.

Screening results from PubChem BioAssay.
